PubChem BioAssay
Activity calls are given as the source filed them.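 How the source made its calls, unless noted: active means viability at or under a set limit in both replicates, limit being median viability minus 3 SD (cut at about 48% in these data, passing the limit was not always enough); inconclusive means at or under the limit in just one replicate; inactive means at or above the limit in both replicates.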

Experiments:
[1] = SK-BR-3 cell growth inhibitors, pilot screen, 24 h, human (AID 572;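 active means viability at or below 10% of carrier control in both of two separate runs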;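 further: compound exposure lasted between 18 and 24 h rather than exactly 24 h; 100% = carrier-treated control wells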); conditions: SK-BR-3 viability, CellTiter-Glo luminescence, at 10 µM, stronger effect = lower value
[2] = HUVEC growth inhibition – cell-based, human, primary screen (AID 575;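 active means viability at or below 30% in both replicate assays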;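 further: 100% = median of untreated cell wells with 0.1% DMSO on each plate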); conditions: HUVEC proliferation, CellTiter-Glo luminescence, 72 h; at 10 µM; stronger effect = lower value
Method in brief: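 Assay system: primary human umbilical vein endothelial cells / Buffer or medium: endothelial basal medium with 2% FBS plus growth supplements / Compound dosing: one dose, 10 µM final, 0.1% DMSO / Timing: 72 h treatment at 37 °C / Signal: CTG luminescence / Benchmarks: 32 DMSO-only cell-control wells (high), 32 MePR drug-control wells (low) per plate / Plate: collagen-coated 384-well format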

[3] = growth inhibitors of H69AR lung tumor, primary screen, human, duplicate replicates (AID 580); conditions: H69AR lung tumor cells viability, ATP luminescence, 72 h; at 10 µM; stronger effect = lower value;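 further: 100% = mean luminescence of untreated wells and 0% = no signal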
[4] = reversal of MRP1-mediated doxorubicin resistance, pilot screen, H69AR cells, doxorubicin co-treatment (AID 601;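 active means viability loss from added drug above about 55%, and viability with drug at most 40%, in both replicates, limit read from the data, passing the limit was not always enough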); conditions: CellTiter-Glo, 72 h, at 10 µM; for differential viability (reversal): stronger effect = higher value
[5] = 384-well plate pilot, post-Golgi transport modulator project, inhibition of yeast transport mutant growth (AID 636; in the data active means inhibition above about 31%); conditions: absorbance 615 nm, about 18 h, stronger effect = higher value
[6] = growth suppression of yeast trafficking mutant, preliminary HTS, modulators of trafficking downstream of Golgi apparatus project, 1536-format plate, OD 615 nm (AID 637; in the data active means inhibition above about 30%); conditions: yeast transport mutant growth, absorbance 615 nm, 18 h; stronger effect = higher value
[7] = H69AR cells + 2 uM doxorubicin, measured here: viability with 2 uM doxorubicin, stronger effect = lower value
[8] = H69AR cells, compound alone cytotoxicity

| Structure (SMILES) | viability [1] | viability [2] | viability [3] | differential viability (reversal) ([4]; H69AR cells + 2 uM doxorubicin) | viability [4, 7] [%] | viability [4, 8] [%] | inhibition [5] | inhibition [6] |
| --- | --- | --- | --- | --- | --- | --- | --- | --- |
| CC(=O)c1c(C)[nH]c(C(=O)Nc2c(C)n(C)n(-c3ccccc3)c2=O)c1C | 82% (inactive) | 101% (inactive) | 90.2% (inactive) | 7.98% (inactive) | 82.2 | 90.2 | -8.63% (inactive) | 0% (inactive) |
| O=C(c1ccccc1-c1nc(-c2ccccc2)no1)N1CCCC1 | 105% (inactive) | 120% (inactive) | 90.9% (inactive) | 9.27% (inactive) | 81.6 | 90.9 | -5.07% (inactive) | -3.23% (inactive) |
| N#CC1=C(N)N(c2ccccc2)C(c2ccccc2)C1(C#N)C#N (stereo unspecified) | 84.5% (inactive) | 81.6% (inactive) | 80.1% (inactive) | 1.28% (inactive) | 78.8 | 80.1 | -6.27% (inactive) | -0.97% (inactive) |
| COCCCNC(=O)CCCn1c(=O)c2ccccc2n(CC(=O)Nc2c(C)cccc2C)c1=O | 99% (inactive) | 97.6% (inactive) | 93.1% (inactive) | 4.87% (inactive) | 88.2 | 93.1 | -1.69% (inactive) | -1.31% (inactive) |
| c1ccc2c(-c3nc(-c4ccncc4)no3)cccc2c1 | 56% (inactive) | 86.4% (inactive) | 102% (inactive) | 5.25% (inactive) | 96.3 | 102 | -5.89% (inactive) | 10.6% (inactive) |
| COc1ccc(NC(=O)CCc2ccccc2)cc1NC(=O)c1ccco1 | 64% (inactive) | 58.4% (inactive) | 56.6% (inactive) | -20.6% (inactive) | 77.2 | 56.6 | -7.12% (inactive) | 9.68% (inactive) |
| Cc1cccc(N2CCN(C(=O)C3CCCN(S(=O)(=O)c4c(C)noc4C)C3)CC2)c1C (stereo unspecified) | 78% (inactive) | 53.1% (inactive) | 81.9% (inactive) | 2.14% (inactive) | 79.7 | 81.9 | -3.21% (inactive) | 0.83% (inactive) |
| Cc1cc(C)n(-c2nc3c(c(=O)[nH]c(=O)n3C)n2Cc2ccc(F)cc2)n1 | 93% (inactive) | 113% (inactive) | 96.5% (inactive) | 8.69% (inactive) | 87.8 | 96.5 | -4.19% (inactive) | -1.45% (inactive) |
| O=S(=O)(NC1CCCCC1NS(=O)(=O)c1ccc(F)cc1)c1ccc(F)cc1 (stereo unspecified) | 106% (inactive) | 91.2% (inactive) | 94.1% (inactive) | -1.67% (inactive) | 95.8 | 94.1 | -4.68% (inactive) | 6.07% (inactive) |
| CC(=O)[C@@]1(O)CC[C@H]2[C@@H]3C[C@H](C)C4=CC(=O)C=C[C@]4(C)[C@@]3(F)[C@@H](O)C[C@@]21C | 100% (inactive) | 92.3% (inactive) | 93.2% (inactive) | -9.97% (inactive) | 103 | 93.2 | -0.91% (inactive) | 7.83% (inactive) |
| CCc1nc(SCC(=O)NCc2ccco2)c2c3c(sc2n1)CCCC3 | 97% (inactive) | 78.8% (inactive) | 67.8% (inactive) | -9.31% (inactive) | 77.1 | 67.8 | -3.12% (inactive) | -3.44% (inactive) |
| COc1ccc(CCNc2oc(COc3ccc(F)cc3)nc2C#N)cc1 | 164% (inactive) | 76.2% (inactive) | 93.7% (inactive) | 2.54% (inactive) | 91.1 | 93.7 | -4.73% (inactive) | 1.27% (inactive) |
| COCCCn1nnnc1SCC(=O)Nc1nc(C)c(C)s1 | 109% (inactive) | 89.2% (inactive) | 88.1% (inactive) | 2.5% (inactive) | 85.6 | 88.1 | -2.88% (inactive) | 1.13% (inactive) |
| O=C(CN1C(=O)CCS(=O)(=O)c2ccccc21)Nc1cccc(F)c1 | 115% (inactive) | 115% (inactive) | 106% (inactive) | 9.57% (inactive) | 96.5 | 106 | 3.65% (inactive) | -1.09% (inactive) |
| CCOc1cccc(C(=O)N(Cc2ccco2)C2CCS(=O)(=O)C2)c1 (stereo unspecified) | 96% (inactive) | 109% (inactive) | 97.6% (inactive) | 8.11% (inactive) | 89.5 | 97.6 | -5.95% (inactive) | -1.09% (inactive) |
| COC(=O)c1ccc2c(=O)n(NC(C)=O)c(=S)[nH]c2c1 | 93% (inactive) | 109% (inactive) | 93.7% (inactive) | 10.7% (inactive) | 83 | 93.7 | -6.67% (inactive) | 3.09% (inactive) |

| Structure (SMILES) | viability [1] | viability [2] | viability [3] | differential viability (reversal) ([4]; H69AR cells + 2 uM doxorubicin) | viability [4, 7] [%] | viability [4, 8] [%] | inhibition [5] | inhibition [6] |
| --- | --- | --- | --- | --- | --- | --- | --- | --- |
| Cc1cc(NC(=O)CSc2nc(CCC3CCCC3)nc3ccccc23)no1 | 92% (inactive) | 92.2% (inactive) | 22.3% (active) | -1.14% (inactive) | 23.4 | 22.3 | -2.86% (inactive) | -5.08% (inactive) |
| CCOc1cc2[nH]c(=O)n(CCC(=O)NCCc3ccc(OC)c(OC)c3)c(=O)c2cc1OCC | 103% (inactive) | 75.4% (inactive) | 96.8% (inactive) | 17.1% (inactive) | 79.7 | 96.8 | -3.38% (inactive) | -0.98% (inactive) |
| CCCCOc1ccc(C(=O)CCN2CCCCC2)cc1 | 121% (inactive) | 46% (inactive) | 66.1% (inactive) | 24.7% (inactive) | 41.4 | 66.1 | -2.21% (inactive) | 6.17% (inactive) |
| COc1ccc(OC)c(S(=O)(=O)Nc2ccccc2SC)c1 | 72% (inactive) | 83.7% (inactive) | 100% (inactive) | 18.9% (inactive) | 81 | 100 | -5.34% (inactive) | -1.45% (inactive) |
| COc1cc(C2c3c(oc4c(C)cc(C)cc4c3=O)C(=O)N2Cc2cccnc2)ccc1O (stereo unspecified) | 78% (inactive) | 69.1% (inactive) | 80.2% (inactive) | 2.59% (inactive) | 77.6 | 80.2 | 0.13% (inactive) | 2.42% (inactive) |
| Cn1ncc2c(Nc3ccccc3Br)ncnc21 | 109% (inactive) | 101% (inactive) | 106% (inactive) | 13.5% (inactive) | 92.8 | 106 | -7.67% (inactive) | -2.55% (inactive) |
| Cc1ccc(-c2nnc3c4ccccc4c(C)nn23)cc1NC(=O)c1ccco1 | 81.5% (inactive) | 98.2% (inactive) | 91.8% (inactive) | -3.85% (inactive) | 95.7 | 91.8 | -5.27% (inactive) | 6.51% (inactive) |
| O=C(NCC(=O)N(c1cccnc1)C(C(=O)NC1CCCCC1)c1cccnc1)c1ccco1 (stereo unspecified) | 111% (inactive) | 113% (inactive) | 109% (inactive) | 9.06% (inactive) | 99.9 | 109 | -3.07% (inactive) | 4.91% (inactive) |
| O=C(NS(=O)(=O)c1ccc(NC(=O)C2CCCO2)cc1)c1ccccc1 (stereo unspecified) | 79% (inactive) | 103% (inactive) | 92.8% (inactive) | 4.17% (inactive) | 88.7 | 92.8 | -6.35% (inactive) | -0.55% (inactive) |
| COC(=O)c1ccc(COC(=O)c2c(C)nn(Cc3ccccc3Cl)c2Cl)o1 | 69% (inactive) | 94.6% (inactive) | 86.2% (inactive) | 4.08% (inactive) | 82.1 | 86.2 | -4.38% (inactive) | 3.82% (inactive) |
| O=C(CSc1nc2ccccc2o1)NC(=O)NCc1ccco1 | 92% (inactive) | 96.3% (inactive) | 89.3% (inactive) | 3.28% (inactive) | 86.1 | 89.3 | -3.51% (inactive) | -1.27% (inactive) |
| CCc1nnc(NC(=O)C2Cc3ccccc3CN2S(=O)(=O)c2cccs2)s1 (stereo unspecified) | 109% (inactive) | 89% (inactive) | 68.1% (inactive) | -16.4% (inactive) | 84.5 | 68.1 | -2.34% (inactive) | -3.28% (inactive) |
| CCOC(=O)C(C(C)=O)c1nc(C)nc2c1nnn2Cc1ccccc1Cl (stereo unspecified) | 58% (inactive) | 71.7% (inactive) | 79.4% (inactive) | -9.73% (inactive) | 89.1 | 79.4 | 1.08% (inactive) | -2.18% (inactive) |
| O=S(=O)(c1ccc(Br)s1)N1CCN(c2ccccc2)CC1 | 90% (inactive) | 96.9% (inactive) | 87.6% (inactive) | -4.09% (inactive) | 91.7 | 87.6 | -3.78% (inactive) | -3.27% (inactive) |
| COc1ccc(CC(=O)Nc2c3c(nn2-c2cccc(Cl)c2)CS(=O)C3)cc1 (stereo unspecified) | 111% (inactive) | 95.6% (inactive) | 104% (inactive) | 14.5% (inactive) | 89.5 | 104 | -2.73% (inactive) | -1.97% (inactive) |
| CC(C)(C)NCC(O)COc1cccc2c1C[C@H](O)[C@H](O)C2 (stereo partly specified) | 82% (inactive) | 85.3% (inactive) | 97.1% (inactive) | 4.26% (inactive) | 92.8 | 97.1 | 2.86% (inactive) | 1.83% (inactive) |
